Measured values published in ChEMBL document CHEMBL1131936, “Structure-activity relationships of a series of benzothiophene-derived NPY Y1 antagonists: optimization of the C-2 side chain” (Bioorg Med Chem Lett, 1999).

biological target: T1, Neuropeptide Y receptor type 1 (Homo sapiens, UniProt P25929); assay: Functional Neuropeptide Y receptor type 1 antagonism was evaluated by its ability to reverse NPY induced inhibition of forskolin-stimulated cyclic AMP production in SK-N-MC cells; type: cell-based
T1 sequence (P25929 whole entry): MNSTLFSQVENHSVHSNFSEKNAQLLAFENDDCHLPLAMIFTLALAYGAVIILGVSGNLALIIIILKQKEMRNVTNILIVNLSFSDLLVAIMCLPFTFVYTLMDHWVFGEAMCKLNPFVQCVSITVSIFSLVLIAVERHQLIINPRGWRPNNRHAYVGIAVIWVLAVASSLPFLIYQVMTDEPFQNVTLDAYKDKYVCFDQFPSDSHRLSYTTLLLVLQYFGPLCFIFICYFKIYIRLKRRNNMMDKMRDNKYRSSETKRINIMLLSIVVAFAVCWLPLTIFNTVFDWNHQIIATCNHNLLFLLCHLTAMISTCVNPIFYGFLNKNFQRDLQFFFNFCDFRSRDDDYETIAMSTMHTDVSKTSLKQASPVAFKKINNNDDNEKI
Procedure, shortened: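 SK-N-MC cells; forskolin-stimulated cyclic AMP production inhibited by NPY, and test compound reversal of this inhibition measured. Ki derived, n = 2–3 determinations.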

Ki | SMILES
4.7 µM | CN(C)C1CCN(CCc2c(COc3ccc(Cl)cc3Cl)sc3ccccc23)CC1
1.2 µM | CN(C)C1CCN(CCc2c(COc3ccc(Br)cc3CO)sc3ccccc23)CC1

biological target: T1, Neuropeptide Y receptor type 1; assay: Ability to displace [125I]pPYY from AV12 cell line stably transfected with cloned human neuropeptide Y receptor type 1.; type: cell-based
Procedure, shortened: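 Membranes prepared from AV12 cells stably transfected with the human Y1 receptor; test compound displacement of 125I-porcine PYY binding measured, method as previously reported. Ki reported in μM.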

Ki | SMILES
0.45 µM | CN(C)C1CCN(CCc2c(COc3ccccc3CO)sc3ccccc23)CC1
2.83 µM | Cc1ccc(OCc2sc3ccccc3c2CCN2CCC(N(C)C)CC2)c(C(C)(C)C)c1
88 µM | CN(C)C1CCN(CCc2c(CO)sc3ccccc23)CC1
0.14 µM | CN(C)C1CCN(CCc2c(COc3ccc(Cl)cc3Cl)sc3ccccc23)CC1
0.66 µM | CNCc1cc(Br)ccc1OCc1sc2ccccc2c1CCN1CCC(N(C)C)CC1
0.42 µM | Cc1ccccc1OCc1sc2ccccc2c1CCN1CCC(N(C)C)CC1
0.12 µM | CN(C)C1CCN(CCc2c(COc3ccc(Br)cc3Br)sc3ccccc23)CC1
3.8 µM | CN(C)C1CCN(CCc2c(C(O)c3ccc(Cl)cc3Cl)sc3ccccc23)CC1 (stereo unspecified)
11.1 µM | Clc1ccc(OCc2sc3ccccc3c2CN2CCCCC2)cc1
0.31 µM | CN(C)C1CCN(CCc2c(COc3ccc(Cl)cc3)sc3ccccc23)CC1
1.9 µM | Clc1ccc(OCc2sc3ccccc3c2CCN2CCCCC2)cc1
0.16 µM | CN(C)C1CCN(CCc2c(COc3ccc(Br)cc3)sc3ccccc23)CC1
0.013 µM | CN(C)C1CCN(CCc2c(COc3ccc(Br)cc3C#N)sc3ccccc23)CC1
0.015 µM | CN(C)C1CCN(CCc2c(COc3ccc(Br)cc3CO)sc3ccccc23)CC1
3.7 µM | CN(C)C1CCN(CCc2c(COc3ccc(-c4ccccc4)cc3)sc3ccccc23)CC1
0.172 µM | CN(C)C1CCN(CCc2c(COc3ccc(Br)cc3C(N)=O)sc3ccccc23)CC1
7.9 µM | CN(C)C1CCN(CCc2c(C#Cc3ccc(Cl)cc3Cl)sc3ccccc23)CC1
0.078 µM | Cc1ccc(OCc2sc3ccccc3c2CCN2CCC(N(C)C)CC2)c(Br)c1
2.3 µM | CN(C)C1CCN(CCc2c(C(=O)Nc3ccc(Cl)cc3Cl)sc3ccccc23)CC1
1.26 µM | CN(C)C1CCN(CCc2c(COc3ccccc3)sc3ccccc23)CC1
2.42 µM | Cc1cc(C)c(OCc2sc3ccccc3c2CCN2CCC(N(C)C)CC2)c(C)c1
4.5 µM | CN(C)C1CCN(CCc2c(/C=N/Nc3ccc(Cl)cc3Cl)sc3ccccc23)CC1
1.7 µM | CN(C)C1CCN(CCc2c(CNc3ccc(Cl)cc3Cl)sc3ccccc23)CC1
0.74 µM | CN(C)C1CCN(CCc2c(COc3ccc(C(F)(F)F)cc3)sc3ccccc23)CC1
5.8 µM | CN(C)C1CCN(CCc2c(C(Oc3ccc(Cl)cc3Cl)c3ccccc3)sc3ccccc23)CC1 (stereo unspecified)

Ki | SMILES
0.42 µM | Cc1cc(Br)ccc1OCc1sc2ccccc2c1CCN1CCC(N(C)C)CC1
0.45 µM | CN(C)C1CCN(CCc2c(COc3ccccc3Br)sc3ccccc23)CC1
4 µM | COC(c1ccc(Cl)cc1Cl)c1sc2ccccc2c1CCN1CCC(N(C)C)CC1 (stereo unspecified)
2.8 µM | CN(C)C1CCN(CCc2c(CCOc3ccc(Cl)cc3Cl)sc3ccccc23)CC1
2.43 µM | CN(C)Cc1cc(Br)ccc1OCc1sc2ccccc2c1CCN1CCC(N(C)C)CC1
0.72 µM | CN(C)C1CCN(CCc2c(COc3ccc(Br)cc3C(F)(F)F)sc3ccccc23)CC1
0.69 µM | CC(CN1CCC(N(C)C)CC1)c1c(COc2ccc(Cl)cc2Cl)sc2ccccc12 (stereo unspecified)
0.19 µM | CN(C)C1CCN(CCc2c(COc3ccc(CO)cc3Br)sc3ccccc23)CC1
12.6 µM | CN(C)C1CCN(CCc2c(/C=N/c3ccc(Cl)cc3Cl)sc3ccccc23)CC1
3.6 µM | CN(C)C1CCN(CCc2c(COc3c(Br)cc(Br)cc3Br)sc3ccccc23)CC1
0.37 µM | Cc1ccc(OCc2sc3ccccc3c2CCN2CCC(N(C)C)CC2)cc1
0.98 µM | C=CCc1ccccc1OCc1sc2ccccc2c1CCN1CCC(N(C)C)CC1
12 µM | CN(C)C1CCN(CCc2c(C(C)(C)Oc3ccc(Cl)cc3Cl)sc3ccccc23)CC1
4.2 µM | CN(C)C1CCN(CCc2c(Cc3ccc(Cl)cc3Cl)sc3ccccc23)CC1
0.011 µM | COCc1cc(Br)ccc1OCc1sc2ccccc2c1CCN1CCC(N(C)C)CC1
0.38 µM | CN(C)C1CCN(CCc2c(COc3ccc(C#N)cc3Br)sc3ccccc23)CC1
5.6 µM | CN(C)C1CCN(CCc2c(C(=O)c3ccc(Cl)cc3Cl)sc3ccccc23)CC1
6.5 µM | CN(C)C1CCN(CCc2c(-c3ccc(Cl)cc3Cl)sc3ccccc23)CC1
1.7 µM | CC(Oc1ccc(Cl)cc1Cl)c1sc2ccccc2c1CCN1CCC(N(C)C)CC1 (stereo unspecified)
12.4 µM | CN(C)C1CCN(CCc2c(/C=C/c3ccc(Cl)cc3Cl)sc3ccccc23)CC1
2.76 µM | CN(C)C1CCN(CCc2c(COc3ccccc3C=O)sc3ccccc23)CC1
2.6 µM | Clc1ccc(OCc2sc3ccccc3c2CCCN2CCCCC2)cc1
0.12 µM | Cc1ccc(OCc2sc3ccccc3c2CCN2CCC(N(C)C)CC2)c(C)c1
0.38 µM | CN(C)C1CCN(CCc2c(COc3ccccc3I)sc3ccccc23)CC1
